Data reported in ChEMBL document CHEMBL1123657, “Anthrapyrazole anticancer agents. Synthesis and structure-activity relationships against murine leukemias” (J Med Chem, 1987).

Key:
P388 [1] = assay: Inhibition of P388 leukemia cells in mice, measured as percent treated to the control values with the number of 30 day survivors; type: functional, Mus musculus
In short: (§1)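 P388 leukemia implanted ip in mice; drug given ip on days 1 and 5 (ip/ip; D1,5), dosed in mg/kg per injection. Read-out is treated/control (T/C, %) with cures counted, reported at the optimal dose.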

B16 [2] = assay: Optimal dose per injection in mg/kg required to inhibit growth of murine B-16 melanoma in vivo; type: functional, Mus musculus
In short: (§2)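 Murine B-16 melanoma in vivo: tumor implanted ip, compound given ip on days 1–9 (ip/ip; D1–9), dosed as mg/kg per injection. Activity expressed as T/C (%) plus number of cures, taken at the optimal dose.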

P388 [3] = assay: Optimal dose per injection in mg/kg required to inhibit growth of P388 leukemia cells in mice; type: functional, Mus musculus; in short: as §1
L1210 [4] = assay: Tested in vitro against murine L1210 leukemia.; type: functional, cell-based; conditions: Mus musculus
B16 [5] = assay: Tested for activity against murine B-16 melanoma in mice and percent treated to the control values with the number of 60 day survivors; type: functional, Mus musculus; in short: as §2
P388 [6] = assay: Activity against P388 leukemia cells in mice, by intraperitoneal dosing and net log tumor cell kill was reported; type: functional, Mus musculus
L1210 [7] = assay: Compound was tested in vitro against murine L1210 leukemia;IA means inactive; type: functional, cell-based, Mus musculus
P388 [8] = assay: Tested for activity against P388 leukemia cells in mice, by intraperitoneal dosing and percent treated to the control values with the number of 30 day survivors i; type: functional, Mus musculus
In short: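 P388 leukemia implanted intraperitoneally in mice. Compound given ip on days 1 and 5, as mg/kg per injection across a dose series. Read-out is median survival of treated mice as a percentage of untreated controls (T/C %), taken at the optimal dose, with cures noted.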

L1210 [9] = assay: Compound was tested in vitro against murine L1210 leukemia; IA is inactive.; type: functional, cell-based, Mus musculus

IC50 (L1210 [9]) | SMILES | T/C (P388 [1]) [%] | Optimal dose (B16 [2]) [mg/kg] | Dose (P388 [3]) [mg/kg] | IC50 (L1210 [4]) [nM] | T/C (B16 [5]) [%] | Activity (P388 [6]) | IC50 (L1210 [7]) | T/C (P388 [8]) [%]
 | Cl.O=C1c2c(O)ccc(O)c2-c2nn(CCNCCO)c3ccc(NCCN(CCO)CCO)c1c23 | 277 | 25 | 200 | 430 | 342 | >6.6 |  | 
 | CCCCCCNc1ccc2c3c(nn2CCO)-c2ccccc2C(=O)c13 | 98 |  | 100 |  |  | -1.6 | Not Active | 
 | CCN(CC)CCn1nc2c3c(c(NCCN)ccc31)C(=O)c1ccccc1-2.Cl |  |  | 25 | 46 |  | -1.5 |  | 104
 | CCN(CC)CCn1nc2c3c(c(NCCN)ccc31)C(=O)c1c(O)ccc(O)c1-2.Cl | 280 | 3.6 | 12.5 | 46 | 176 | >7.1 |  | 
 | Cl.O=C1c2c(O)ccc(O)c2-c2nn(CCO)c3ccc(NCCNCCO)c1c23 | 271 | 80 | 200 | 780 | 246 | 6.8 |  | 
Not Active | CCN(CC)CCNc1cccc2c1C(=O)c1cccc3c1c-2nn3C.Cl |  |  |  |  |  |  |  | 
 | CCN(CC)CCn1nc2c3c(cccc31)C(=O)c1c(NCCNCCO)cccc1-2.Cl |  |  | 12.5 | 230 |  | -1.3 |  | 117
